From ChEMBL document CHEMBL2380235, “Discovery of N-{4-[(3-hydroxyphenyl)-3-methylpiperazin-1-yl]methyl-2-methylpropyl}-4-phenoxybenzamide analogues as selective kappa opioid receptor antagonists” (J Med Chem, 2013)
Active and inactive are the calls of the source. The rule behind the calls is not given here.

Key:
[1] = target: Delta-type opioid receptor (Homo sapiens) (UniProt P41143); test: Antagonist activity at human delta opioid receptor expressed in CHO cells assessed as inhibition of DPDPE-stimulated [35S]GTPgammaS binding; assay type: functional, cell-based
Delta-type opioid receptor (Homo sapiens), sequence (P41143 whole entry): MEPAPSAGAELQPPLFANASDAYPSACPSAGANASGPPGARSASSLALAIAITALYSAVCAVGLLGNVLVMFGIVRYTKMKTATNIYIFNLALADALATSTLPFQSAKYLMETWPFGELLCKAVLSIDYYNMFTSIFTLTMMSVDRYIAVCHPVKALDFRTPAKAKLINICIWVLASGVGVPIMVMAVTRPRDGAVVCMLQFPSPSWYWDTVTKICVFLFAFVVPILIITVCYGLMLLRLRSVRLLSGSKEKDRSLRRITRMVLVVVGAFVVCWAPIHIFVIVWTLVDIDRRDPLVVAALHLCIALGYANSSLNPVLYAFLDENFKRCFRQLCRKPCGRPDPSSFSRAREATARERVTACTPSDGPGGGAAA
How it was run: (§1)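 Agonist concentration-response curves (eight concentrations, duplicate) were run with or without a single test-compound concentration. Ke = [L]/(DR−1), where [L] is the test-compound concentration and DR is the ratio of agonist EC50 with versus without compound. At least two test-compound concentrations were used, chosen to shift agonist EC50 rightward at least four-fold while keeping a clear upper asymptote.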

[2] = target: Delta-type opioid receptor (Homo sapiens) (UniProt P41143); test: Intrinsic activity at human delta opioid receptor expressed in CHO cells at 10 uM by [35S]GTPgammaS binding assay; assay type: functional, cell-based
[3] = species: Homo sapiens; test: Selectivity ratio of Ke for human delta opioid receptor to Ke for human kappa opioid receptor
[4] = target: Kappa-type opioid receptor (Homo sapiens) (UniProt P41145); test: Antagonist activity at human kappa opioid receptor expressed in CHO cells assessed as inhibition of U69,593-stimulated [35S]GTPgammaS binding at 10 nM relative to control; assay type: functional, cell-based
Kappa-type opioid receptor (Homo sapiens), sequence (P41145 whole entry): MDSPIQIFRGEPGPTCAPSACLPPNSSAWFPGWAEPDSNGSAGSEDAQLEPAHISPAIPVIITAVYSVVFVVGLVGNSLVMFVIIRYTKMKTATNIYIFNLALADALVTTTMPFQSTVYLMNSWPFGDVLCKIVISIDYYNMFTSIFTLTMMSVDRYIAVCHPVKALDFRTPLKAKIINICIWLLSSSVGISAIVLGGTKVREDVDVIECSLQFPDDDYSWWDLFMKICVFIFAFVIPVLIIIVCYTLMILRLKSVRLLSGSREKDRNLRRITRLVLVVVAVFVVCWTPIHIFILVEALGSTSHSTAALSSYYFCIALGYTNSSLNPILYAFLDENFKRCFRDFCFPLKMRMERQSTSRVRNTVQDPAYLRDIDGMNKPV

[5] = target: Kappa-type opioid receptor (Homo sapiens) (UniProt P41145); test: Antagonist activity at human kappa opioid receptor expressed in CHO cells assessed as inhibition of U69,593-stimulated [35S]GTPgammaS binding; assay type: functional, cell-based; how it was run: as §1
[6] = species: Homo sapiens; test: Selectivity ratio of Ke for human mu opioid receptor to Ke for human kappa opioid receptor
[7] = target: Kappa-type opioid receptor (Homo sapiens) (UniProt P41145); test: Intrinsic activity at human kappa opioid receptor expressed in CHO cells at 10 uM by [35S]GTPgammaS binding assay; assay type: functional, cell-based
[8] = target: Mu-type opioid receptor (Homo sapiens) (UniProt P35372); details: CHO
Mu-type opioid receptor (Homo sapiens), sequence (P35372 whole entry): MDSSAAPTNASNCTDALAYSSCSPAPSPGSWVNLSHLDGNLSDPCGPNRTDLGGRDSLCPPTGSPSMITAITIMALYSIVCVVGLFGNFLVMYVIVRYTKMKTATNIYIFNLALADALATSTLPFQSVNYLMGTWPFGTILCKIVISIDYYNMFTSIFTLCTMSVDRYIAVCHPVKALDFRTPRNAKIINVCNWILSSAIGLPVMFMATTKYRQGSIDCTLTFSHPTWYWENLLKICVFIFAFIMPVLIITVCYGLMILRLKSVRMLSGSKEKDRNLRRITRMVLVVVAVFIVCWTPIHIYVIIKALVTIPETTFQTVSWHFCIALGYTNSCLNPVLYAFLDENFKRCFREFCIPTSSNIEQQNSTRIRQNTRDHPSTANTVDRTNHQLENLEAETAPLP

| Structure (SMILES) | Ke [1] [nM] | Activity [2] | Ratio Ke [3] | inhibition [4] [%] | Ke [5] [nM] | Ratio Ke [6] | Activity [7] | Ke [8] [nM] |
| --- | --- | --- | --- | --- | --- | --- | --- | --- |
| CC(C)[C@@H](CN1CCN(c2cccc(O)c2)[C@@H](C)C1)NC(=O)c1ccc(Oc2ccccc2)cc1 | 570 | inactive | 671 | > 60 | 0.85 | 60 | inactive | 51 |
| CC(C)[C@@H](CN1CCN(c2cccc(O)c2)[C@@H](C)C1)NC(=O)c1ccc(-c2ccccc2)cc1 |  | inactive | 137 | > 60 | 1.87 | 4.7 | inactive |  |
| CCCCc1ccc(C(=O)N[C@H](CN2CCN(c3cccc(O)c3)[C@@H](C)C2)C(C)C)cc1 |  | inactive | 83 | > 60 | 2.8 | 7.5 | inactive |  |
